Experimental data reported in ChEMBL document CHEMBL1151323, “Use of on-flow LC/1H NMR for the study of an antioxidant fraction from Orophea enneandra and isolation of a polyacetylene, lignans, and a tocopherol derivative” (J Nat Prod, 1998).
Activity calls are given as the source filed them. The rule behind the calls is not given here.

What was measured:
[1] = DPPH radical scavenging activity at 10 ug by TLC autographic assay
[2] = DPPH radical scavenging activity at 10 ug by TLC autographic assay; format: functional
How it was run: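 TLC autography on silica gel 60 F254 plates developed in petroleum ether–EtOAc (1:2), dried, then sprayed with 0.2% DPPH in MeOH. Plates were read 30 min after spraying; active zones show as yellow spots on a purple background.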

Cladosporium cucumerinum [3] = experiment: Antifungal activity against Cladosporium cucumerinum at 40 ug; format: functional, organism-based
[4] = Antioxidant activity against beta-carotene assessed as inhibition of bleaching at 10 ug; format: functional
How it was run: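 Silica gel 60 F254 TLC plates developed in petroleum ether–EtOAc (1:2), then dried and sprayed with 0.05% β-carotene in CHCl3. Plates were kept under UV 254 nm until the background discolored. Inhibition of bleaching was read on the plate.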

Cladosporium cucumerinum [5] = experiment: Antifungal activity against Cladosporium cucumerinum at 20 ug; format: functional, organism-based
Cladosporium cucumerinum [6] = experiment: Antifungal activity against Cladosporium cucumerinum at 10 ug; format: functional, organism-based

Structure (SMILES)	Activity [1]	Activity [2]	Activity (Cladosporium cucumerinum [3])	Activity [4]	Activity (Cladosporium cucumerinum [5])	Activity (Cladosporium cucumerinum [6])
C/C(=C/CC/C(C)=C/CCC1(C)CCc2cc(O)cc(C)c2O1)C(=O)O (centres undefined)	Active	Active	Active	Active		
COc1cc([C@@H]2OC[C@@H]3[C@H]2CO[C@@H]3c2ccc(OC)c(OC)c2)ccc1O		Active		Active	Active	
COc1ccc([C@@H]2OC[C@@H]3[C@H]2CO[C@H]3c2ccc(OC)c(OC)c2)cc1OC		Active		Active	Active	
COc1ccc([C@H]2OC[C@@H]3[C@H]2CO[C@H]3c2ccc(OC)c(OC)c2)cc1OC		Active		Active	Active	
Clc1ccc(COC(Cn2ccnc2)c2ccc(Cl)cc2Cl)c(Cl)c1 (centres undefined)						Active
